Test system: ambulant boys with DMD
Assay: Phase Ib safety assessments
Type: in vivo, human
How it was run: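 Open-label study in boys aged 6–14 with genetically confirmed DMD, walking ≥75 m and on stable corticosteroids ≥6 months. Dosing was oral, 50–300 mg TID for 4 weeks, in 4 ascending cohorts. Assessments at screening, weeks 1, 2 and 4, and 1–2 weeks post-treatment: physical exam, AEs, supine/standing blood pressure and heart rate, respiratory rate. Also 12-lead ECG with QT, read locally and centrally, plus blood/urine haematology and biochemistry.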

[1] = Cohort 1 N = 5, 150 to 225 mg daily oral, 4 weeks
[2] = Cohort 2 N = 5, 300 to 450 mg daily oral, 4 weeks
[3] = Cohort 3 N = 5, 450 to 600 mg daily oral, 4 weeks

## [H]/N=C(\N)NC(=O)c1cc(S(C)(=O)=O)c(S(C)(=O)=O)cc1C [Rimeporide]
4-week treatment
  12-lead ECGs: no clinically important changes
All patients N = 20, 4 weeks
  Abdominal pain upper: patients (events): 2 (3 events)
  Chills: patients (events): 1 (2 events)
  Cough: patients (events): 3 (3 events)
  Dizziness: patients (events): 1 (1 event)
  Ear and labyrinth disorders: patients (events): 1 (1 event)
  Fall: patients (events): 1 (1 event)
  Flushing: patients (events): 2 (3 events)
  Gastrointestinal disorders: patients (events): 6 (10 events)
  General disorders and administration site conditions: patients (events): 2 (3 events)
  Infections and infestations: patients (events): 4 (4 events)
  Injury, poisoning and procedural complications: patients (events): 1 (1 event)
  Mouth ulceration: patients (events): 1 (1 event)
  Nervous system disorders: patients (events): 7 (8 events)
  Oropharyngeal pain: patients (events): 1 (1 event)
  Presyncope: patients (events): 1 (1 event)
  Pyrexia: patients (events): 1 (1 event)
  Respiratory, thoracic and mediastinal disorders: patients (events): 4 (4 events)
  Tympanic membrane perforation: patients (events): 1 (1 event)
  Vascular disorders: patients (events): 2 (3 events)
  Vomiting: patients (events): 2 (2 events)
[1]
  Abdominal pain upper: patients (events): 0
  Any treatment-emergent adverse event: patients (events): 2 (6 events)
  Chills: patients (events): 1 (2 events)
  Cough: patients (events): 0
  Diarrhoea: patients (events): 0
  Dizziness: patients (events): 0
  Ear and labyrinth disorders: patients (events): 0
  Fall: patients (events): 1 (1 event)
  Flushing: patients (events): 0
  Gastrointestinal disorders: patients (events): 0
  General disorders and administration site conditions: patients (events): 1 (2 events)
  Headache: patients (events): 1 (1 event)
  Infections and infestations: patients (events): 0
  Injury, poisoning and procedural complications: patients (events): 1 (1 event)
  Mouth ulceration: patients (events): 0
  Nasopharyngitis: patients (events): 0
  Nervous system disorders: patients (events): 1 (1 event)
  Oropharyngeal pain: patients (events): 0
  Presyncope: patients (events): 0
  Pyrexia: patients (events): 0
  Respiratory, thoracic and mediastinal disorders: patients (events): 0
  Tympanic membrane perforation: patients (events): 0
  Vascular disorders: patients (events): 0
  Vomiting: patients (events): 0
[2]
  Abdominal pain upper: patients (events): 0
  Any treatment-emergent adverse event: patients (events): 1 (3 events)
  Chills: patients (events): 0
  Cough: patients (events): 1 (1 event)
  Diarrhoea: patients (events): 0
  Dizziness: patients (events): 0
  Ear and labyrinth disorders: patients (events): 0
  Fall: patients (events): 0
  Flushing: patients (events): 0
  Gastrointestinal disorders: patients (events): 1 (1 event)
  General disorders and administration site conditions: patients (events): 0
  Headache: patients (events): 0
  Infections and infestations: patients (events): 1 (1 event)
  Injury, poisoning and procedural complications: patients (events): 0
  Mouth ulceration: patients (events): 1 (1 event)
  Nasopharyngitis: patients (events): 1 (1 event)
  Nervous system disorders: patients (events): 0
  Oropharyngeal pain: patients (events): 0
  Presyncope: patients (events): 0
  Pyrexia: patients (events): 0
  Respiratory, thoracic and mediastinal disorders: patients (events): 1 (1 event)
  Tympanic membrane perforation: patients (events): 0
  Vascular disorders: patients (events): 0
  Vomiting: patients (events): 0
[3]
  Abdominal pain upper: patients (events): 1 (2 events)
  Any treatment-emergent adverse event: patients (events): 5 (15 events)
  Chills: patients (events): 0

Source: PMC7482441 (Pharmacological Research, 2020)
